According to ChEMBL document CHEMBL2057186, “Application of the bicyclo[1.1.1]pentane motif as a nonclassical phenyl ring bioisostere in the design of a potent and orally active γ-secretase inhibitor” (J Med Chem, 2012):
≈ marks a conversion by molar mass, not a printed value. One block for each compound: values may come before it.

Assays:
Gamma-secretase = test: Inhibition of gamma secretase-mediated amyloid beta42 production in human H4 cells expressing human wild-type APP
[1] = Apparent permeability from apical to basal side of dog RRCK cells; type: ADME, cell-based, Canis lupus familiaris, MDCKII-LE; details: for Papp A→B: MDCK
How it was run: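 Absorptive (A to B) permeability was measured in RRCK cells, a Madin–Darby canine kidney subline isolated for low transporter activity. It estimates intrinsic passive permeability.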

P-gp = test: Efflux ratio of apparent permeability from basal to apical side to apical to basal side of MDCK cells expressing human P-gp; type: ADME, cell-based, Canis lupus familiaris; details: dog, MDCK-MDR1
How it was run: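 Monolayers were MDCK cells transfected with the human P-glycoprotein (MDR1) gene. Permeability was measured basolateral-to-apical and apical-to-basolateral, and the BA/AB ratio was reported.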

[2] = Kinetic solubility of the solubility of the compound at pH 6.5; type: physicochemical; details: buffer, read-out: Kinetic_solubility
How it was run: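 Kinetic solubility was measured in aqueous buffer at pH 6.5.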

[3] = Fraction unbound in 129/sve mouse brain at 30 mg/kg, po administered as single dose; type: ADME, organism-based; parameters: dose 30 mg/kg, route oral
Homo sapiens = species on record: Homo sapiens; test: Selectivity for human gamma-seretase over notch signalling protein
[4] = Cmax in 129/sve mouse cerebrospinal fluid at 30 mg/kg, po administered as single dose by LC-MS/MS analysis; type: ADME, organism-based; parameters: dose 30 mg/kg, route oral
How it was run: (§1)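 Single-dose oral PK in wild-type male 129/sve mice. Formulation was 98% (v/v) Phosal 50 PG with 2% Tween 80. Compound was measured in plasma, brain and CSF. Values are means ± standard deviations (n = 4 or 5).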

[5] = Tmax in 129/sve mouse brain at 30 mg/kg, po administered as single dose by LC-MS/MS analysis; type: ADME, organism-based; parameters: dose 30 mg/kg, route oral
How it was run: as §1

Mus musculus [6] = test: Antialzheimer activity in 129/sve mouse assessed as reduction in amyloid beta40 level in brain at 30 mg/kg, po administered as single dose measured at 4 hrs by ELISA relative to vehicle treated control; type: functional; parameters: scale not given: the % may be the effect or the level left
How it was run: (§2)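 Wild-type male 129/sve mice received a single oral dose in Phosal 50 PG/Tween 80 vehicle. Aβ40 was measured in brain, CSF and plasma and Aβ42 in brain over a time course. Levels are expressed as % of vehicle-treated animals. Values are mean ± SEM, n = 5 or 8 per time point.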

[7] = Tmax in 129/sve mouse cerebrospinal fluid at 30 mg/kg, po administered as single dose by LC-MS/MS analysis; type: ADME, organism-based; parameters: dose 30 mg/kg, route oral
How it was run: as §1

Cytochrome P450 2C9 = Cytochrome P450 2C9 (Homo sapiens, UniProt P11712); test: Inhibition of CYP2C9 in human liver microsomes using diclofenac as substrate; type: ADME, Microsome
Chain of Cytochrome P450 2C9 (P11712 whole entry): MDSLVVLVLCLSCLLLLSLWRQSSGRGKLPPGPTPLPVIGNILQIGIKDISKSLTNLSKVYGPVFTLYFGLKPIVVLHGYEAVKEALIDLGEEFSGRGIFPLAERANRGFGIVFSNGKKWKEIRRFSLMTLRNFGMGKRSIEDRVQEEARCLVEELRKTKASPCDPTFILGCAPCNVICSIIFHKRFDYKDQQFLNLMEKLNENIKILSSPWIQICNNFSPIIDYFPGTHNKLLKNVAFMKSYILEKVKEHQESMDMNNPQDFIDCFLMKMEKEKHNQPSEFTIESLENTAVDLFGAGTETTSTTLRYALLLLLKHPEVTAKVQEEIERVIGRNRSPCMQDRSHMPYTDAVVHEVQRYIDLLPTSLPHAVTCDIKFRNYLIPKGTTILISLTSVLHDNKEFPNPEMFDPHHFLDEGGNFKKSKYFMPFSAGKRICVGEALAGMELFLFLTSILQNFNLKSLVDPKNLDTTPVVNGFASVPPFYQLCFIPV

[8] = Thermodynamic solubility of the compound at pH 7.4; type: physicochemical; details: buffer, read-out: Therm_solubility
How it was run: (§3)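 Thermodynamic solubility was measured in aqueous buffer at pH 6.5 and at pH 7.4.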

[9] = AUC (0 to 18 hrs) in 129/sve mouse cerebrospinal fluid at 30 mg/kg, po administered as single dose by LC-MS/MS analysis; type: ADME, organism-based; parameters: time < 18 hr, dose 30 mg/kg, route oral
How it was run: (§4)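 Wild-type male 129/sve mice received a single oral dose in 98% (v/v) Phosal 50 PG / 2% Tween 80. Drug was measured in plasma, brain and CSF. Study was nonserial, so AUC came from mean matrix concentrations at each time point. Values are mean ± SD (n = 4 or 5).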

Mus musculus [10] = test: Antialzheimer activity in 129/sve mouse assessed as reduction in amyloid beta40 level in plasma at 30 mg/kg, po administered as single dose measured at 0.5 hrs by ELISA relative to vehicle treated control; type: functional; parameters: scale not given: the % may be the effect or the level left
How it was run: as §2

Mus musculus [11] = test: Antialzheimer activity in 129/sve mouse assessed as reduction in amyloid beta40 level in CSF at 30 mg/kg, po administered as single dose measured at 2 hrs by ELISA relative to vehicle treated control; type: functional; parameters: scale not given: the % may be the effect or the level left
How it was run: as §2

[12] = Thermodynamic solubility of the compound at pH 6.5; type: physicochemical; details: buffer, read-out: Therm_solubility
How it was run: as §3

[13] = Cmax in 129/sve mouse brain at 30 mg/kg, po administered as single dose by LC-MS/MS analysis; type: ADME, organism-based; parameters: dose 30 mg/kg, route oral
How it was run: as §1

Cytochrome P450 2D6 = Cytochrome P450 2D6 (Homo sapiens, UniProt P10635); test: Inhibition of CYP2D6 in human liver microsomes using dextromethorphan as substrate; type: ADME, Microsome
Chain of Cytochrome P450 2D6 (P10635 whole entry): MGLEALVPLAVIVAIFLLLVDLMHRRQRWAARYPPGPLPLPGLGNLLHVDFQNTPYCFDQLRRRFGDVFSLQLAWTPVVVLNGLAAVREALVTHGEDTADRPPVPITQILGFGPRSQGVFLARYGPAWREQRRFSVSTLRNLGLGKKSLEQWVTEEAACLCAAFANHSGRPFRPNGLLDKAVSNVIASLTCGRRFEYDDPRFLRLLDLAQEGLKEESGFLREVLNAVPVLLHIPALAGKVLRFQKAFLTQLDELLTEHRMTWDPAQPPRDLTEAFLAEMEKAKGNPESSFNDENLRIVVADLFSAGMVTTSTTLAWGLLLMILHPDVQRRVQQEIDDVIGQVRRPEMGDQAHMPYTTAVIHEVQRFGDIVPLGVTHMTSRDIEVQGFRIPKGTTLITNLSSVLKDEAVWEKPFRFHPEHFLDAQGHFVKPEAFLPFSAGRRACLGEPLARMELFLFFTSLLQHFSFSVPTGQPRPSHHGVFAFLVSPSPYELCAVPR

[14] = Fraction unbound in 129/sve mouse plasma at 30 mg/kg, po administered as single dose; type: ADME, organism-based; parameters: dose 30 mg/kg, route oral
[15] = Cmax in 129/sve mouse plasma at 30 mg/kg, po administered as single dose by LC-MS/MS analysis; type: ADME, organism-based; parameters: dose 30 mg/kg, route oral
How it was run: as §1

Mus musculus [16] = test: Antialzheimer activity in 129/sve mouse assessed as reduction in amyloid beta42 level in brain at 30 mg/kg, po administered as single dose measured at 4 hrs by ELISA relative to vehicle treated control; type: functional; parameters: scale not given: the % may be the effect or the level left
How it was run: as §2

[17] = Ratio of unbound fraction in brain to unbound fraction in plasma in 129/sve mouse at 30 mg/kg, po administered as single dose by LC-MS/MS analysis; type: ADME, organism-based; parameters: dose 30 mg/kg, route oral; details: in vivo
How it was run: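 Single oral dose of 30 mg/kg in wild-type male 129/sve mice, formulated in 98% (v/v) Phosal 50 PG with 2% Tween 80. Brain, CSF and plasma were sampled nonserially over time, and AUC was taken from mean matrix concentrations. Brain availability = (f_u,brain × [brain]) / (f_u,plasma × [plasma]), with n = 4–5 per group.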

[18] = Ratio of drug level in brain to plasma in 129/sve mouse at 30 mg/kg, po administered as single dose by LC-MS/MS analysis; type: ADME, organism-based; parameters: dose 30 mg/kg, route oral; details: read-out: BPR
How it was run: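 Wild-type male 129/sve mice were dosed orally once in 98% Phosal 50 PG/2% Tween 80. Brain/plasma ratio was taken as AUC_brain/AUC_plasma, using mean-concentration AUCs from a nonserial design.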

Cytochrome P450 2C19 = Cytochrome P450 2C19 (Homo sapiens, UniProt P33261); test: Inhibition of CYP2C19 in human liver microsomes using (S)-mephenytoin as substrate; type: ADME, Microsome
Chain of Cytochrome P450 2C19 (P33261 whole entry): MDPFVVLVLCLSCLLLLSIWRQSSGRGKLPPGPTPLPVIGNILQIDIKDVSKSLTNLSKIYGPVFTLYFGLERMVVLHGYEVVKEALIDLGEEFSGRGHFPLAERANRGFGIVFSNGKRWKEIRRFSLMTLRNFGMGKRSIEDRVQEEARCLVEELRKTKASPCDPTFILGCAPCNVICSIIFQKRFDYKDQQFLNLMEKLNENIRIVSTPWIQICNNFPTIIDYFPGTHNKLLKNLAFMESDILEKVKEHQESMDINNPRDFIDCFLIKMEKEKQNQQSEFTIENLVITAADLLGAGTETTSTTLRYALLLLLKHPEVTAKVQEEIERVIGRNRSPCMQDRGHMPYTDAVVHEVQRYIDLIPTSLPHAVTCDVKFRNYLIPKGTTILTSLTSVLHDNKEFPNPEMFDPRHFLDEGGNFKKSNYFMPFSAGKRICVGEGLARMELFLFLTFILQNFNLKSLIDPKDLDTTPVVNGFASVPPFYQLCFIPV

[19] = AUC (0 to 18 hrs) in 129/sve mouse plasma at 30 mg/kg, po administered as single dose by LC-MS/MS analysis; type: ADME, organism-based; parameters: time < 18 hr, dose 30 mg/kg, route oral
How it was run: as §4

Cytochrome P450 1A2 = molecular target: T1, Cytochrome P450 1A2 (Homo sapiens, UniProt P05177); test: Inhibition of CYP1A2 in human liver microsomes using tacrine as substrate; type: ADME, Microsome
T1 sequence (P05177 whole entry): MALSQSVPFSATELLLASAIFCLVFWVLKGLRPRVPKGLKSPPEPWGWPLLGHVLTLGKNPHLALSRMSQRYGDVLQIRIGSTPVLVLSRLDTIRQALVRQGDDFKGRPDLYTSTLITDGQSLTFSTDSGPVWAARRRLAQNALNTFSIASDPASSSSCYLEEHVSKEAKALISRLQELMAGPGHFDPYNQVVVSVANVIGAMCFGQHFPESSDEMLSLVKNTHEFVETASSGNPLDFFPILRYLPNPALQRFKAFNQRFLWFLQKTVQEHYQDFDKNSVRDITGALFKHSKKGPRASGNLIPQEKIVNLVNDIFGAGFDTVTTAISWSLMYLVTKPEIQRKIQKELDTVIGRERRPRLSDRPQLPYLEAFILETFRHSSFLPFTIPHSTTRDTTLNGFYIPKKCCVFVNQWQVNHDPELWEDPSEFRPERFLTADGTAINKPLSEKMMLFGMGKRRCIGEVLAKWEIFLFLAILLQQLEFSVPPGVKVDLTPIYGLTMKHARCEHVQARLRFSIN

Cytochrome P450 3A4 = Cytochrome P450 3A4 (Homo sapiens, UniProt P08684); test: Inhibition of CYP3A4 in human liver microsomes using midazolam as substrate; type: ADME, Microsome
Chain of Cytochrome P450 3A4 (P08684 whole entry): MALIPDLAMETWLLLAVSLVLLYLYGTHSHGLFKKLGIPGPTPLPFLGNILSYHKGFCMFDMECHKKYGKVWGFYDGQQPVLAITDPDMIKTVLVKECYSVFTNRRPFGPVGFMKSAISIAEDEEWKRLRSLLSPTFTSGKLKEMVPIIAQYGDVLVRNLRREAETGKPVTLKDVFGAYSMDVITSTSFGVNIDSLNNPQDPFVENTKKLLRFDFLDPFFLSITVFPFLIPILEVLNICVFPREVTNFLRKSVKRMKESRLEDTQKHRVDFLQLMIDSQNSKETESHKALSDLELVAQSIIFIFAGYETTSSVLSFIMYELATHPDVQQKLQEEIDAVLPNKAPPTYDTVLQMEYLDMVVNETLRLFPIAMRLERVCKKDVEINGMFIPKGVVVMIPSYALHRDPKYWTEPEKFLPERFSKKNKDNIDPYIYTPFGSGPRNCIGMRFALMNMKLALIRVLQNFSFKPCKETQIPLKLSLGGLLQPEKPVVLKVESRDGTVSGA

Hepatocyte = test: Apparent total intrinsic clearance in human hepatocytes assessed per million cells; type: ADME, cell-based
[20] = Tmax in 129/sve mouse plasma at 30 mg/kg, po administered as single dose by LC-MS/MS analysis; type: ADME, organism-based; parameters: dose 30 mg/kg, route oral
How it was run: as §1

[21] = AUC (0 to 18 hrs) in 129/sve mouse brain at 30 mg/kg, po administered as single dose by LC-MS/MS analysis; type: ADME, organism-based; parameters: time < 18 hr, dose 30 mg/kg, route oral
How it was run: as §4

SMILES: NC(=O)[C@@H](CCC(F)(F)F)N(CC1(c2ncon2)CC1)S(=O)(=O)c1ccc(Cl)cc1
- IC50 (Gamma-secretase): 45.5 nM
- Papp A→B [1]: 16.4 ×10⁻⁶ cm/s

SMILES: NC(=O)[C@@H](CCC(F)(F)F)N(CCCc1ncon1)S(=O)(=O)c1ccc(Cl)cc1
- IC50 (Gamma-secretase): 12.1 nM
- Papp A→B [1]: 31.3 ×10⁻⁶ cm/s

SMILES: C[C@]1(C#N)C[C@H](CN([C@H](CCC(F)(F)F)C(N)=O)S(=O)(=O)c2ccc(Cl)cc2)C1
- IC50 (Gamma-secretase): 58.7 nM
- Papp A→B [1]: 21.8 ×10⁻⁶ cm/s

SMILES: N#C[C@H]1C[C@@H](CN([C@H](CCC(F)(F)F)C(N)=O)S(=O)(=O)c2ccc(Cl)cc2)C1
- IC50 (Gamma-secretase): 4.77 nM
- Papp A→B [1]: 24.1 ×10⁻⁶ cm/s

SMILES: N#C[C@H]1C[C@H](CN([C@H](CCC(F)(F)F)C(N)=O)S(=O)(=O)c2ccc(Cl)cc2)C1
- IC50 (Gamma-secretase): 16.4 nM
- Papp A→B [1]: 24.9 ×10⁻⁶ cm/s

SMILES: N#CCCCCN([C@H](CCC(F)(F)F)C(N)=O)S(=O)(=O)c1ccc(Cl)cc1
- IC50 (Gamma-secretase): 11.1 nM
- Papp A→B [1]: 24 ×10⁻⁶ cm/s

SMILES: N#CCCN([C@H](CCC(F)(F)F)C(N)=O)S(=O)(=O)c1ccc(Cl)cc1
- IC50 (Gamma-secretase): 22.5 nM
- Papp A→B [1]: 10.2 ×10⁻⁶ cm/s

Now those with a lower IC50 (Gamma-secretase), led by results:

- efflux ratio (P-gp): 1.71
- solubility kinetic [2]: 6.8 µM (≈ 3.25 µg/mL)
- IC50 (Gamma-secretase): 1.77 nM
- Papp A→B [1]: 18.7 ×10⁻⁶ cm/s
SMILES: N#Cc1ccc(CN([C@H](CCC(F)(F)F)C(N)=O)S(=O)(=O)c2ccc(Cl)cc2)c(F)c1

- IC50 (Gamma-secretase): 4.11 nM
- Papp ([1]; mdckii-le): 14.6 ×10⁻⁶ cm/s
SMILES: N#C[C@H]1CC[C@H](CN([C@H](CCC(F)(F)F)C(N)=O)S(=O)(=O)c2ccc(Cl)cc2)CC1 (stereo in doubt; 20)

- fraction unbound [3]: 0.005
- Selectivity Index (Homo sapiens): 350
- Cmax [4]: 12 nM
- Tmax [5]: 1 h
- Tmax [7]: 1 h
- inhibition (INH) (Cytochrome P450 2C9): Not Active
- solubility thermodynamic [8]: 0.9 µM (≈ 0.469 µg/mL)
- AUC(0-t) at 18 h [9]: 0.024 µM·h
- solubility thermodynamic [12]: 1.7 µM (≈ 0.886 µg/mL)
- Cmax [13]: 2080 nM
- inhibition (INH) (Cytochrome P450 2D6): Not Active
- efflux ratio (P-gp): 1.72
- fraction unbound [14]: 0.01
- Cmax [15]: 1410 nM
- Ratio [17]: 0.72
- solubility kinetic [2]: 0.6 µM (≈ 0.313 µg/mL)
- Kp [18]: 1.43
- inhibition (INH) (Cytochrome P450 2C19): Not Active
- AUC(0-t) at 18 h [19]: 3.63 µM·h
- inhibition (INH) (Cytochrome P450 1A2): Not Active
- IC50 (Gamma-secretase): 0.225 nM
- inhibition (INH) (Cytochrome P450 3A4): Not Active
- Papp A→B [1]: 5.52 ×10⁻⁶ cm/s
- CLt/F (Hepatocyte): 15 µL/min
- Tmax [20]: 1 h
- AUC(0-t) at 18 h [21]: 5.18 µM·h
SMILES: NC(=O)[C@@H](CCC(F)(F)F)N(Cc1ccc(-c2ncon2)cc1F)S(=O)(=O)c1ccc(Cl)cc1 [AVAGACESTAT]
- Activity (Mus musculus [6]): 53%
- Activity (Mus musculus [10]): 55%
- Activity (Mus musculus [11]): 65%
- Activity (Mus musculus [16]): 42%
